Converted amounts (≈) assume the structure as drawn.
Tests used:
Microsporum canis = experiment: Antifungal activity against Microsporum canis VM-200 USPHS assessed as growth inhibition by agar dilution method; format: functional
Histoplasma capsulatum = experiment: Antifungal activity against Histoplasma capsulatum RNSH Hi-70 1/2 assessed as growth inhibition by agar dilution method; format: functional
Nannizzia gypsea = experiment: Antifungal activity against Microsporum gypseum 153 CSTM assessed as growth inhibition by agar dilution method; format: functional
[1] = test system: Trichophyton mentagrophytes; experiment: Antifungal activity against Trichophyton mentagrophytes A-280 USPHS assessed as growth inhibition by agar dilution method; format: functional
Trichophyton rubrum = experiment: Antifungal activity against Trichophyton rubrum 252 CSTM assessed as growth inhibition by agar dilution method; format: functional
Candida albicans = experiment: Antifungal activity against Candida albicans SKF 2270 assessed as growth inhibition by agar dilution method; format: functional
[2] = test system: Agrobacterium tumefaciens; experiment: Antibacterial activity against Agrobacterium tumefaciens NRRL B-36 assessed as growth inhibition after 24 hrs by dilution tube method; format: functional; conditions: NRRL B-36, 24 h
Outline: (§1)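 Broth tube dilution in Tryptone Soya Broth, duplicate tubes at each concentration. MIC (μg/ml) was the highest dilution preventing visible growth. Nitrofurantoin run under the same conditions.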

Staphylococcus aureus = experiment: Antibacterial activity against Staphylococcus aureus ATCC 6538 assessed as growth inhibition after 24 hrs by dilution tube method; format: functional; conditions: ATCC 6538, 24 h; outline: as §1
Enterococcus faecalis = experiment: Antibacterial activity against Streptococcus faecalis ATCC 10541 assessed as growth inhibition after 24 hrs by dilution tube method; format: functional; conditions: ATCC 10541, 24 h; outline: as §1
Escherichia coli = experiment: Antibacterial activity against Escherichia coli 114 assessed as growth inhibition after 24 hrs by dilution tube method; format: functional; conditions: Escherichia coli, 114, 24 h; outline: as §1
Cryptococcus neoformans = experiment: Antifungal activity against Cryptococcus neoformans 103 assessed as growth inhibition by agar dilution method; format: functional
Klebsiella pneumoniae = experiment: Antibacterial activity against Klebsiella pneumoniae ATCC 10031 assessed as growth inhibition after 24 hrs by dilution tube method; format: functional; conditions: ATCC 10031, 24 h; outline: as §1
Pseudomonas aeruginosa = experiment: Antibacterial activity against Pseudomonas aeruginosa ATCC 10145 assessed as growth inhibition after 24 hrs by dilution tube method; format: functional; conditions: ATCC 10145, 24 h; outline: as §1
Salmonella typhi = experiment: Antibacterial activity against Salmonella typhi 115 assessed as growth inhibition after 24 hrs by dilution tube method; format: functional, Salmonella enterica subsp. enterica serovar Typhi; conditions: Salmonella enterica, 115, 24 h
Outline: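 Dilution tube method in Tryptone Soya Broth; MIC (μg/ml) taken as highest dilution preventing visible growth; duplicates at every concentration; nitrofurantoin reference run under same conditions.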

[3] = test system: Mycobacterium tuberculosis; experiment: Antibacterial activity against Mycobacterium tuberculosis H37Rv assessed as growth inhibition by serial dilution method; format: functional
Outline: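 M. tuberculosis H37Rv maintained on Lowenstein–Jensen medium; tested in Youman's medium by serial dilution.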

| Structure (SMILES) | MIC (Microsporum canis) | MIC (Histoplasma capsulatum) | MIC (Nannizzia gypsea) | MIC [1] | MIC (Trichophyton rubrum) | MIC (Candida albicans) | MIC [2] | MIC (Staphylococcus aureus) | MIC (Enterococcus faecalis) | MIC (Escherichia coli) | MIC (Cryptococcus neoformans) | MIC (Klebsiella pneumoniae) | MIC (Pseudomonas aeruginosa) | MIC (Salmonella typhi) | MIC [3] |
| --- | --- | --- | --- | --- | --- | --- | --- | --- | --- | --- | --- | --- | --- | --- | --- |
| C[C@@H]1[C@H](O)[C@@H](C)/C=C/C=C/C=C/C=C/C=C/C=C/C=C/[C@H](O[C@@H]2O[C@H](C)[C@@H](O)[C@H](N)[C@@H]2O)C[C@@H]2O[C@](O)(C[C@@H](O)C[C@@H](O)[C@H](O)CC[C@@H](O)C[C@@H](O)CC(=O)O[C@H]1C)C[C@H](O)[C@H]2C(=O)O [AMPHOTERICIN B] | 5 µg/mL (≈ 5.41 µM) | 0.5 µg/mL (≈ 0.541 µM) | 10 µg/mL (≈ 10.8 µM) | 10 µg/mL (≈ 10.8 µM) | 10 µg/mL (≈ 10.8 µM) | 2.5 µg/mL (≈ 2.71 µM) | – | – | – | – | – | – | – | – | – |
| C[N+](C)(CCCCCOc1ccc(Cl)cc1Cl)Cc1ccc(Br)o1.[Br-] | 50 µg/mL | 100 µg/mL | > 200 µg/mL | > 200 µg/mL | > 200 µg/mL | > 200 µg/mL | 50 µg/mL | 25 µg/mL | 50 µg/mL | > 200 µg/mL | 50 µg/mL | 25 µg/mL | 10 µg/mL | > 200 µg/mL | – |
| C[N+](C)(CCCCOc1ccccc1Cl)Cc1ccc([N+](=O)[O-])o1.[Br-] | > 200 µg/mL | > 200 µg/mL | > 200 µg/mL | > 200 µg/mL | > 200 µg/mL | > 200 µg/mL | > 200 µg/mL | 100 µg/mL | > 200 µg/mL | > 200 µg/mL | > 200 µg/mL | 100 µg/mL | 100 µg/mL | > 200 µg/mL | – |
| C[N+](C)(CCCCCOc1ccc(Cl)cc1)Cc1ccc(Br)o1.[Br-] | 100 µg/mL | > 200 µg/mL | > 200 µg/mL | > 200 µg/mL | > 200 µg/mL | > 200 µg/mL | > 200 µg/mL | 50 µg/mL | 100 µg/mL | > 200 µg/mL | > 200 µg/mL | 50 µg/mL | 25 µg/mL | > 200 µg/mL | – |
| Cc1cc(OCCCCCCCCCC[N+](C)(C)Cc2ccc([N+](=O)[O-])o2)c(C(C)C)cc1Cl.Cc1ccc(S(=O)(=O)[O-])cc1 | > 200 µg/mL | > 200 µg/mL | > 200 µg/mL | 200 µg/mL | > 200 µg/mL | > 200 µg/mL | – | 200 µg/mL | 100 µg/mL | > 200 µg/mL | 100 µg/mL | 200 µg/mL | 50 µg/mL | > 200 µg/mL | 25 µg/mL |
| O=C1CN(/N=C/c2ccc([N+](=O)[O-])o2)C(=O)N1 [NITROFURANTOIN] | – | – | – | – | – | – | 25 µg/mL (≈ 105 µM) | 25 µg/mL (≈ 105 µM) | 100 µg/mL (≈ 420 µM) | 25 µg/mL (≈ 105 µM) | – | 5 µg/mL (≈ 21 µM) | 2.5 µg/mL (≈ 10.5 µM) | 25 µg/mL (≈ 105 µM) | – |
| C[N+](C)(CCCCCCCCCCCCOc1c(Br)cc(Br)cc1Br)Cc1ccc([N+](=O)[O-])o1.[Br-] | > 200 µg/mL | > 200 µg/mL | – | > 200 µg/mL | > 200 µg/mL | > 200 µg/mL | > 200 µg/mL | 200 µg/mL | 200 µg/mL | – | 200 µg/mL | 200 µg/mL | 50 µg/mL | > 200 µg/mL | 100 µg/mL |
| Cc1cc(OCCCCCC[N+](C)(C)Cc2ccc([N+](=O)[O-])o2)c(C(C)C)cc1Cl.[Br-] | 100 µg/mL | > 200 µg/mL | > 200 µg/mL | > 200 µg/mL | 200 µg/mL | > 200 µg/mL | > 200 µg/mL | > 200 µg/mL | > 200 µg/mL | > 200 µg/mL | 25 µg/mL | > 200 µg/mL | > 200 µg/mL | > 200 µg/mL | – |
| C[N+](C)(CCCCCOc1ccccc1Cl)Cc1ccc(Br)o1.[Br-] | > 200 µg/mL | > 200 µg/mL | > 200 µg/mL | > 200 µg/mL | > 200 µg/mL | > 200 µg/mL | > 200 µg/mL | 50 µg/mL | > 200 µg/mL | > 200 µg/mL | > 200 µg/mL | 100 µg/mL | 50 µg/mL | > 200 µg/mL | – |
| Cc1cc(OCCCCCCCCCC[N+](C)(C)Cc2ccc(Br)o2)c(C(C)C)cc1Cl.[Br-] | 100 µg/mL | 100 µg/mL | > 200 µg/mL | – | > 200 µg/mL | > 200 µg/mL | > 200 µg/mL | 25 µg/mL | 50 µg/mL | > 200 µg/mL | 100 µg/mL | – | 25 µg/mL | > 200 µg/mL | – |
